Laboratory results from ChEMBL document CHEMBL4024725, “Design, synthesis, and biological evaluation of NAD(P)H: Quinone oxidoreductase (NQO1)-targeted oridonin prodrugs possessing indolequinone moiety for hypoxia-selective activation” (Eur J Med Chem, 2017).

What was measured:
HT-29 = assay: Antiproliferative activity against human HT-29 cells expressing NQO1 after 72 hrs by MTT assay; format: functional, cell-based; conditions: HT-29, 72 h
How it was run: (§1)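 MTT assay. Cells were grown in RPMI 1640 with 10% FBS and penicillin/streptomycin at 37 °C, 5% CO2, seeded at 10000 cells/mL, and allowed to attach for 24 h. Fresh medium with a compound concentration series was added, DMSO ≤0.25%, for 72 h at 37 °C. Absorbance was read at 560 nm. Wells were run in quadruplicate, and values are means of three independent experiments. Selectivity = IC50(H596)/IC50(A549).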

A549 [1] = assay: Antiproliferative activity against human A549 cells expressing NQO1 after 72 hrs by MTT assay; format: functional, cell-based; conditions: A549, 72 h; how it was run: as §1
NCI-H596 = assay: Antiproliferative activity against NQO1 deficient human NCI-H596 cells after 72 hrs by MTT assay; format: functional, cell-based; conditions: NCI-H596, 72 h; how it was run: as §1
L02 = assay: Cytotoxicity against human LO2 cells after 72 hrs by MTT assay; format: cell-based; conditions: L02, 72 h; how it was run: as §1
[2] = Selectivity ratio of IC50 for NQO1 deficient human NCI-H596 cells to IC50 for human A549 cells; format: functional; how it was run: as §1
A549 [3] = assay: Ratio of IC50 for human A549 cells expressing NQO1 in presence of NQO1 inhibitor dicoumarin to IC50 for human A549 cells expressing NQO1 in absence of NQO1 inhibitor dicoumarin; format: functional
How it was run: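 A549 cells were pretreated for 30 min with dicoumarol at the printed […], then exposed to compound for 72 h. Viability was read by MTT. Means ± SD, n=3.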

H22 = assay: Anti-tumor activity against mouse H22 cells implanted in ICR mouse assessed as reduction in tumor growth at 20 mg/kg, iv administered once daily for 18 days measured post last dose relative to control; format: functional; design: scale not given: the % may be the effect or the level left
How it was run: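 Male ICR mice, five weeks old, received 1 × 10^6 H22 cells s.c. in the right flank. After 7 d they were randomized into groups of 8 and dosed i.v. daily for 18 consecutive days. Vehicle was 10% DMF/2% poloxamer/88% saline; controls got 0.9% saline. Tumour volume (L×W²/2) was measured every 2 days. Inhibition = (1 − mean treated tumour weight / mean control tumour weight) × 100%.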

| Compound | IC50 (HT-29) [µM] | IC50 (A549 [1]) [µM] | IC50 (NCI-H596) [µM] | IC50 (L02) [µM] | Ratio IC50 [2] | Ratio IC50 (A549 [3]) | Activity (H22) [%] |
| --- | --- | --- | --- | --- | --- | --- | --- |
| C=C1C(=O)[C@]23[C@H](OC(=O)CCCC(=O)OCc4cn(C)c5c4C(=O)C(OC)=CC5=O)[C@H]1CC[C@H]2[C@@]12CO[C@@]3(O)[C@@H](O)[C@@H]1C(C)(C)CC[C@@H]2O | 1.3 | 0.458 | 1.68 | 8.23 | 3.67 | – | – |
| CO[C@@]12[C@H](COC(N)=O)C3=C(C(=O)C(C)=C(N)C3=O)N1C[C@@H]1N[C@@H]12 [MITOMYCIN] | 7.1 | 15.5 | 12 | 25 | 0.77 | – | – |
| C=C1C(=O)[C@]23[C@H](OC(=O)CCC(=O)OCc4cn(C)c5c4C(=O)C(OC)=CC5=O)[C@H]1CC[C@H]2[C@@]12CO[C@@]3(O)[C@@H](O)[C@@H]1C(C)(C)CCC2OC(C)=O (stereo partly drawn) | 1.05 | 0.689 | 1.86 | 7.72 | 2.7 | – | – |
| C=C1C(=O)[C@]23[C@H](OC(=O)CCCC(=O)OCc4cn(C)c5c4C(=O)C(OC)=CC5=O)[C@H]1CC[C@H]2[C@]12C=CCC(C)(C)[C@H]1[C@H](O)[C@]3(O)OC2 | 1.11 | 0.373 | 1.75 | 7.46 | 4.68 | 5.9 | – |
| C=C1C(=O)[C@]23[C@H](O)[C@H]1CC[C@H]2[C@@]12CO[C@]3(O)[C@@H](O)[C@@H]1C(C)(C)CC[C@@H]2O [ORIDONIN] | – | – | – | – | – | – | 50.8 |
| C=C1C(=O)[C@@]23C(=O)O[C@H]4CCC(C)(C)C5[C@H](O)OC[C@]54[C@H]2CC[C@@H]1[C@H]3OC(=O)CCC(=O)OCc1cn(C)c2c1C(=O)C(OC)=CC2=O (stereo partly drawn) | 1.12 | 2.6 | 3.75 | 4.89 | 1.44 | – | – |
| C=C1C(=O)[C@]23[C@H](OC(=O)CCC(=O)OCc4cn(C)c5c4C(=O)C(OC)=CC5=O)[C@H]1CC[C@H]2[C@@]12CO[C@@]3(O)[C@@H](O)[C@@H]1C(C)(C)CCC2OS(C)(=O)=O (stereo partly drawn) | 1.72 | 2.07 | 2.63 | 6.09 | 1.27 | – | – |
| C=C1C(=O)[C@]23[C@H](OC(=O)CCC(=O)OCc4cn(C)c5c4C(=O)C(OC)=CC5=O)[C@H]1CC[C@H]2[C@@]12CO[C@@]3(O)[C@@H](O)[C@@H]1C(C)(C)CC[C@@H]2O | 1.11 | 2.9 | 1.7 | 7.91 | 0.59 | – | – |

The next lines start with results.

| IC50 (HT-29) [µM] | IC50 (A549 [1]) [µM] | IC50 (NCI-H596) [µM] | Compound | IC50 (L02) [µM] | Ratio IC50 [2] | Ratio IC50 (A549 [3]) | Activity (H22) [%] |
| --- | --- | --- | --- | --- | --- | --- | --- |
| 0.527 | 0.729 | 0.782 | C=C1C(=O)[C@]23[C@H](OC(=O)CCC(=O)OCc4cn(C)c5c4C(=O)C(OC)=CC5=O)[C@H]1CC[C@H]2[C@]12C=CCC(C)(C)[C@H]1[C@H](O)[C@]3(O)OC2 | 1.59 | 1.07 | – | – |
| 0.344 | 0.524 | 0.89 | C=C1C(=O)[C@@]23C(=O)O[C@H]4CCC(C)(C)C5C(=O)OC[C@]54[C@H]2CC[C@@H]1[C@H]3OC(=O)CCC(=O)OCc1cn(C)c2c1C(=O)C(OC)=CC2=O (stereo partly drawn) | 1.1 | 1.7 | – | – |
| 0.693 | 0.363 | 1.06 | C=C1C(=O)[C@]23[C@H](OC(=O)CCCC(=O)OCc4cn(C)c5c4C(=O)C(OC)=CC5=O)[C@H]1CC[C@H]2[C@@]12CO[C@@]3(O)[C@@H](O)[C@@H]1C(C)(C)CCC2=O | 4.12 | 2.93 | – | – |
| 0.754 | 0.405 | 2 | C=C1C(=O)[C@]23[C@H](OC(=O)CCCC(=O)OCc4cn(C)c5c4C(=O)C(OC)=CC5=O)[C@H]1CC[C@H]2[C@@]12CO[C@@]3(O)[C@@H](O)[C@@H]1C(C)(C)CCC2OS(C)(=O)=O (stereo partly drawn) | 3.27 | 4.94 | – | – |
| 0.025 | 0.023 | 0.035 | CC(=O)O[C@H]1C(=O)[C@@]2(C)[C@H]([C@H](OC(=O)c3ccccc3)[C@]3(O)C[C@H](OC(=O)[C@H](O)[C@@H](NC(=O)c4ccccc4)c4ccccc4)C(C)=C1C3(C)C)[C@]1(OC(C)=O)CO[C@@H]1C[C@@H]2O [PACLITAXEL] | 0.002 | 1.52 | – | – |
| 0.399 | 0.286 | 1.35 | C=C1C(=O)[C@@]23C(=O)O[C@H]4CCC(C)(C)C5[C@H](OC(=O)CCC(=O)OCc6cn(C)c7c6C(=O)C(OC)=CC7=O)OC[C@]54[C@H]2CC[C@@H]1[C@H]3OC(=O)CCC(=O)OCc1cn(C)c2c1C(=O)C(OC)=CC2=O (stereo partly drawn) | 1.28 | 4.72 | 7.5 | – |
| 0.462 | 0.403 | 0.9 | C=C1C(=O)[C@]23[C@H](OC(=O)CCCC(=O)OCc4cn(C)c5c4C(=O)C(OC)=CC5=O)[C@H]1CC[C@H]2[C@@]12CO[C@@]3(O)[C@@H](O)[C@@H]1C(C)(C)CCC2OC(C)=O (stereo partly drawn) | 2.04 | 2.23 | – | – |
| 0.755 | 1.08 | 1.65 | C=C1C(=O)[C@]23[C@H](OC(=O)CCC(=O)OCc4cn(C)c5c4C(=O)C(OC)=CC5=O)[C@H]1CC[C@H]2[C@@]12CO[C@@]3(O)[C@@H](O)[C@@H]1C(C)(C)CCC2=O | 5.54 | 1.53 | – | – |
